Measured values of several laboratories.
Observed: cell growth or viability

The IC50 of `O=C1C(=Nc2ccc(Cl)cc2Br)c2ccccc2N1Cc1ccc(Br)cc1` is reported as 0.6 µM (HCT-116; MTT; 48 h).
With `O=C1CCC(N2C(=O)c3cccc4c(Cc5cnn(C6CCNCC6)c5)ccc2c34)C(=O)N1` (centres unmarked) the IC50 was 0.00016 µM (NCI-H929).
`COc1cc(C2C3=C(COC3=O)N(CCO)c3cc4c(cc32)CCC4)cc(OC)c1OC` (centres unmarked) has an IC50 of 0.18 µM (EMT6; ATP luminescence; 48 h).
`COc1cc(C2C3=C(Nc4nc(SC)[nH]c(=O)c42)c2ccccc2C3=O)ccc1O` (centres unmarked) has an IC50 of over 1000 µM (SK-OV-3; MTT; 72 h).
`O=C1CCC(N2Cc3c(OCc4ccc(CN5CCNCC5)cc4)cccc3C2=O)C(=O)N1` (centres unmarked) has an IC50 of 0.0204 µM (NCI-H929).
For `COc1ccc(Nc2ncnc3c2ncn3Cc2ccc(C(=O)Nc3ccccc3N)cc2)cc1`, the IC50 was 11 µM (Raji; MTT; 72 h).
`Cc1cc(C)cc(NC(=O)Nc2nc3cc(-c4ccc5ncn(Cc6ccccc6)c(=O)c5c4)ccc3s2)c1` has an IC50 of over 20 µM (PC-9; MTT; 72 h).
For `CN1CCC(NC2CCc3[nH]c4c(C(N)=O)ccc(-c5ccccc5Cl)c4c3C2)CC1` (centres unmarked), the IC50 was 0.0247 µM (DOHH-2; 96 h).
For `O=C(Nc1ccc(Br)cc1)Nc1nc2cc(-c3ccc4ncn(Cc5ccccc5)c(=O)c4c3)ccc2s1`, the IC50 was over 20 µM (PC-9; MTT; 72 h).
`O=C(NO)c1ccc(Cn2cnc3c(Nc4ccc(F)c(Cl)c4)ncnc32)cc1` gave an IC50 of 0.87 µM (Raji; MTT; 72 h).
`O=C1CCC(N2C(=O)c3cccc4c(Cc5ccc(CN6CCNCC6)nc5)ccc2c34)C(=O)N1` (centres unmarked) has an IC50 of 0.0135 µM (NCI-H929).
For `COc1cccc(NC(=O)Nc2nc3cc(-c4ccc5ncn(CC(=O)N6CCOCC6)c(=O)c5c4)ccc3s2)c1`, the IC50 was over 20 µM (PC-9; MTT; 72 h).
`Cc1nc(Nc2ncc(C(=O)Nc3c(C)cccc3Cl)s2)cc(N2CC[C@H](O)C2)n1` gave an IC50 of over 10 µM (JVM13; ATP luminescence; 72 h).
`Cc1sc2c(c1C)C(c1ccc(Cl)cc1)=N[C@@H](CC(=O)NCCCCNC(=O)COc1cccc3c1C(=O)N(C1CCC(=O)NC1=O)C3=O)c1nnc(C)n1-2` (some centres unmarked) gave an IC50 of 5.12 µM (AGS; CCK-8; 72 h).
`Cc1ccc(NC(=O)Nc2nc3cc(-c4ccc5ncn(Cc6ccccc6)c(=O)c5c4)ccc3s2)cc1` gave an IC50 of over 20 µM (PC-9; MTT; 72 h).
`CC(C)(O)C(=O)N1CCC(n2cc(Cc3ccc4c5c(cccc35)C(=O)N4C3CCC(=O)NC3=O)cn2)CC1` (centres unmarked) gave an IC50 of 0.00019 µM (NCI-H929).
`O=C(Nc1cccc(F)c1)Nc1nc2cc(-c3ccc4ncn(Cc5ccccc5)c(=O)c4c3)ccc2s1` gave an IC50 of over 20 µM (PC-9; MTT; 72 h).
`O=C(NO)c1ccc(Cn2cnc3c(Nc4ccc(Cl)cc4)ncnc32)cc1` has an IC50 of 0.36 µM (Raji; MTT; 72 h).
With `O=C1CCC(N2C(=O)c3cccc4c(Cc5cnn(C6CCN(C(=O)CO)CC6)c5)ccc2c34)C(=O)N1` (centres unmarked) the IC50 was 0.00016 µM (NCI-H929).
`CCCC(=O)Nc1nc2cc(-c3ccc4ncn(Cc5ccccc5)c(=O)c4c3)ccc2s1` has an IC50 of over 20 µM (PC-9; MTT; 72 h).
`Cc1cccc(N=C2C(=O)N(Cc3ccccc3)c3ccccc32)c1` has an IC50 of 2.72 µM (HCT-116; MTT; 48 h).
For `Nc1ccccc1NC(=O)c1ccc(Cn2cnc3c(Nc4ccc(Br)cc4F)ncnc32)cc1`, the IC50 was 0.12 µM (Raji; MTT; 72 h).
`CCNC(=O)Nc1nc2cc(-c3ccc4ncn(Cc5ccccc5)c(=O)c4c3)ccc2s1` has an IC50 of over 20 µM (PC-9; MTT; 72 h).
